The source made the active and inactive calls. No cut-off for these calls is given here.
Experiments:
FTC-133 [1] = assay: Induction of apoptosis in human FTC-133 cells assessed as caspase-3 positive cells at 5 uM after 24 hrs by immunohistochemical analysis; format: functional, cell-based
How it was run: (§1)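 Cells on chamber slides are treated 24 h with 5 µM compound, then fixed in 4% paraformaldehyde for 20 min. Unspecific sites are blocked with 1% NGS for 1 h, then cells are incubated overnight at 37 °C with mouse anti-caspase-3 (1:200) and a TRITC anti-mouse secondary. Caspase-3-positive cells are counted by fluorescence microscopy in four fields per coverslip across four experiments.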

8305C [2] = assay: Induction of apoptosis in human 8305C cells assessed as caspase-3 positive cells at 5 uM after 24 hrs by immunohistochemical analysis; format: functional, cell-based; how it was run: as §1
8305C [3] = assay: Cytotoxicity against human 8305C cells after 24 hrs by MTT assay; format: functional, cell-based
How it was run: (§2)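 FTC-133 (DMEM, 2 mM GlutaMAX, 10% FBS) and 8305C (MEM, 2 mM GlutaMAX, 10% FBS, 1% non-essential amino acids) cells are exposed to compound at 0.5–20 µM for 24 h at 37 °C, 5% CO2. MTT is added (20 µL of 0.5% in PBS, pH 7.4) for 1 h, then dissolved in DMSO and read at 570 nm. IC50 is taken graphically from dose–effect curves. Mean of four independent experiments in triplicate.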

FTC-133 [4] = assay: Cytotoxicity against human FTC-133 cells after 24 hrs by MTT assay; format: functional, cell-based; settings: FTC-133, 24 h; how it was run: as §2
FTC-133 [5] = assay: Induction of apoptosis in human FTC-133 cells assessed as DNA fragmentation at 5 uM after 24 hrs by TUNEL assay (reference value: 3 +/- 1%); format: functional
8305C [6] = assay: Induction of apoptosis in human 8305C cells assessed as DNA fragmentation at 5 uM after 24 hrs by TUNEL assay (reference value: 2 +/- 1%); format: functional

Compound	Activity (FTC-133 [1])	Activity (8305C [2])	IC50 (8305C [3]) [µM]	IC50 (FTC-133 [4]) [µM]	Activity (FTC-133 [5]) [%]	Activity (8305C [6]) [%]
CN1O[C@@H](n2cc(-c3ccc(F)cc3)nn2)C[C@@H]1CO	Active	Active	6.76	6.07		
COc1ccc(-c2cn([C@@H]3C[C@H](CO)N(C)O3)nn2)cc1 (relative stereo)	Active	Active	7.18	6.48		
CN1O[C@@H](n2cc(-c3ccccc3)nn2)C[C@@H]1CO (relative stereo)	Active	Active	7.14	6.03		
CN1O[C@H](n2cc(-c3ccccc3)nn2)C[C@@H]1CO (relative stereo)	Active	Active	8.76	6.33		
CN1O[C@@H](n2ccnn2)C[C@@H]1CO (relative stereo)	Active	Active	7.96	6.53		
CN1O[C@H](n2ccnn2)C[C@@H]1CO (relative stereo)	Active	Active	8.13	6.3		
CCCc1cn([C@H]2C[C@H](CO)N(C)O2)nn1 (relative stereo)	Active	Active	5.82	3.87	95	90
CCCc1cn([C@@H]2C[C@H](CO)N(C)O2)nn1 (relative stereo)	Active	Active	6.87	4.71		
COc1ccc(-c2cn([C@H]3C[C@H](CO)N(C)O3)nn2)cc1 (relative stereo)	Active	Active	8.01	7		
CCCCCc1ccc(-c2cn([C@H]3C[C@H](CO)N(C)O3)nn2)cc1 (relative stereo)	Active	Active	5.96	3.95		
CCCCCc1ccc(-c2cn([C@@H]3C[C@H](CO)N(C)O3)nn2)cc1 (relative stereo)	Active	Active	6.24	4.49		
CN1O[C@H](n2cc(-c3ccc(F)cc3)nn2)C[C@@H]1CO (relative stereo)	Active	Active	6.85	5.85		
Nc1ccn([C@@H]2O[C@H](CO)[C@@H](O)C2(F)F)c(=O)n1 [GEMCITABINE]	Active	Active	4.53	3.36		

From ChEMBL document CHEMBL3098010, “Synthesis and biological evaluation of 3-hydroxymethyl-5-(1H-1,2,3-triazol) isoxazolidines” (Bioorg Med Chem, 2013)
